Experimental data as given in ChEMBL document CHEMBL1136094, “Novel, potent and selective cyclin D1/CDK4 inhibitors: indolo[6,7-a]pyrrolo[3,4-c]carbazoles” (Bioorg Med Chem Lett, 2003).
pIC50: −log10 of the molar value. ≈ marks a conversion by molar mass, not a printed value.

Assays:
[1] = Aqueous solubility (in situ) in D5W after 1 week was determined; format: physicochemical; conditions: D5W
[2] = Inhibition of AMP-activated Protein Kinase at 100 nM; set-up: scale not given: the % may be the effect or the level left
Outline: (§1)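 Panel profiling of isolated kinases with inhibitor at 100 nM and 500 nM. […] Remaining kinase activity is expressed as % of control and is the mean of duplicate assays.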

[3] = target: Tyrosine-protein kinase Blk (Homo sapiens) (UniProt P51451); test: Inhibition of B lymphoid tyrosine kinase at 100 nM; set-up: scale not given: the % may be the effect or the level left; outline: as §1
Chain of Tyrosine-protein kinase Blk (Homo sapiens) (P51451 2-505 limits assumed): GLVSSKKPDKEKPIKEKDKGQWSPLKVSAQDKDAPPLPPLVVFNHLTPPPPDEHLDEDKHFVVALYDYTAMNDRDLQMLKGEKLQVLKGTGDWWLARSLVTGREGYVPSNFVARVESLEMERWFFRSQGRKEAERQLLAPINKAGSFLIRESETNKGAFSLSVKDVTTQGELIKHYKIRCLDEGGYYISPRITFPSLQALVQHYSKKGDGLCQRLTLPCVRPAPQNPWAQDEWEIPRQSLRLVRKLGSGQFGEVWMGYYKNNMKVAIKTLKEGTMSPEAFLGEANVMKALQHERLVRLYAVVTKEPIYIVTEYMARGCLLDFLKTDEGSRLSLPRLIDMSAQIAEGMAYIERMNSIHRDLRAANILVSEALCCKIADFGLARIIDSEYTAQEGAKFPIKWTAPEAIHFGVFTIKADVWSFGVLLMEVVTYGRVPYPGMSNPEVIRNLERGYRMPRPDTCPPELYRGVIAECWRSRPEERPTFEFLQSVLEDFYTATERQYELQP

[4] = target: Tyrosine-protein kinase Blk (Homo sapiens) (UniProt P51451); test: Inhibition of B lymphoid tyrosine kinase at 500 nM; set-up: scale not given: the % may be the effect or the level left; outline: as §1
[5] = target: Casein kinase I (Homo sapiens) (UniProt Q9HCP0+P78368+P48730+P49674+P48729); test: Inhibition of CK1 kinase at 100 nM; format: protein assay; set-up: scale not given: the % may be the effect or the level left; outline: as §1
[6] = target: Casein kinase II (Homo sapiens) (UniProt P67870+P68400+P19784); test: Inhibition of CK2 kinase at 100 nM; format: protein-complex assay; set-up: scale not given: the % may be the effect or the level left; outline: as §1
[7] = target: T1, Cyclin-dependent kinase 5/CDK5 activator 1 (Homo sapiens) (UniProt Q00535+Q15078); test: Inhibition of Cyclin-dependent kinase 5-p35nck5a at 100 nM; format: protein-complex assay; set-up: scale not given: the % may be the effect or the level left; outline: as §1
[8] = target: T1, Cyclin-dependent kinase 5/CDK5 activator 1 (Homo sapiens); test: Inhibition of Cyclin-dependent kinase 5-p35nck5a at 500 nM; format: protein-complex assay; set-up: scale not given: the % may be the effect or the level left; outline: as §1
[9] = target: T2, Cyclin-dependent kinase 2/cyclin A (Homo sapiens) (UniProt P24941+P20248+P78396); test: Inhibition of Cyclin A-cyclin-dependent kinase 2 at 100 nM; format: protein-complex assay; set-up: scale not given: the % may be the effect or the level left; outline: as §1
[10] = target: T2, Cyclin-dependent kinase 2/cyclin A (Homo sapiens); test: Inhibition of Cyclin A-cyclin-dependent kinase 2 at 500 nM; format: protein-complex assay; set-up: scale not given: the % may be the effect or the level left; outline: as §1
[11] = target: Cyclin-dependent kinase 2/cyclin E (Homo sapiens, UniProt P24941); test: Inhibitory activity against Cyclin E-cyclin-dependent kinase 2 in enzymatic assay by measuring phosphorylation of RbING; format: protein-complex assay
[12] = target: Tyrosine-protein kinase Fyn (Homo sapiens) (UniProt P06241); test: Inhibition of Fyn protein kinase at 500 nM; set-up: scale not given: the % may be the effect or the level left; outline: as §1
[13] = target: Glycogen synthase kinase-3 beta (Homo sapiens, UniProt P49841); test: Inhibition of Glycogen synthase kinase-3 beta
[14] = target: Cyclin-dependent kinase 4 (Homo sapiens) (UniProt P11802); test: Inhibition of Rb phosphorylation at the CDK4 specific Ser780 residue (3 fold increase over control) after 24 hr incubation in HCT116 cells; format: functional, cell-based; conditions: HCT-116, concentration not given here
[15] = target: Mitogen-activated protein kinase kinase kinase 20 (Homo sapiens, UniProt Q9NYL2); test: Inhibition of MLK-7 kinase
[16] = target: Dual specificity mitogen-activated protein kinase kinase 7 (Homo sapiens) (UniProt O14733); test: Inhibition of MKK7-beta kinase at 100 nM; set-up: scale not given: the % may be the effect or the level left; outline: as §1
Chain of Dual specificity mitogen-activated protein kinase kinase 7 (Homo sapiens) (O14733 whole entry): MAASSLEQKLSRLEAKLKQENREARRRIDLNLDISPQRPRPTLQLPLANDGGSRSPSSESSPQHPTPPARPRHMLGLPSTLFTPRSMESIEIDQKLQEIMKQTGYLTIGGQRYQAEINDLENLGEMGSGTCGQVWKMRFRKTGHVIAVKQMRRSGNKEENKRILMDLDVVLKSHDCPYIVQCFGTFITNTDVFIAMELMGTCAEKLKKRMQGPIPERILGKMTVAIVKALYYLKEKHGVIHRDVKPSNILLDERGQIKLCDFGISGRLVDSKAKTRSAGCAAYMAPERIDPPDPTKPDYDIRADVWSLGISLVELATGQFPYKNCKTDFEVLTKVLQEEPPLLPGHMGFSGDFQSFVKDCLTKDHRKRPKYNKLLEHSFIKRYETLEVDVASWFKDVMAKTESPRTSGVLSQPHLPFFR

[17] = target: Dual specificity mitogen-activated protein kinase kinase 7 (Homo sapiens) (UniProt O14733); test: Inhibition of MKK7-beta kinase at 500 nM; set-up: scale not given: the % may be the effect or the level left; outline: as §1
[18] = target: Dual specificity mitogen-activated protein kinase kinase 1 (Homo sapiens) (UniProt Q02750); test: Inhibition of Mitogen activated protein kinase kinase kinase 1 at 500 nM; set-up: scale not given: the % may be the effect or the level left
[19] = target: Mitogen-activated protein kinase 1 (Homo sapiens) (UniProt P28482); test: Inhibition of Mitogen-activated protein kinase 2 at 100 nM; set-up: scale not given: the % may be the effect or the level left; outline: as §1
Chain of Mitogen-activated protein kinase 1 (Homo sapiens) (P28482 whole entry): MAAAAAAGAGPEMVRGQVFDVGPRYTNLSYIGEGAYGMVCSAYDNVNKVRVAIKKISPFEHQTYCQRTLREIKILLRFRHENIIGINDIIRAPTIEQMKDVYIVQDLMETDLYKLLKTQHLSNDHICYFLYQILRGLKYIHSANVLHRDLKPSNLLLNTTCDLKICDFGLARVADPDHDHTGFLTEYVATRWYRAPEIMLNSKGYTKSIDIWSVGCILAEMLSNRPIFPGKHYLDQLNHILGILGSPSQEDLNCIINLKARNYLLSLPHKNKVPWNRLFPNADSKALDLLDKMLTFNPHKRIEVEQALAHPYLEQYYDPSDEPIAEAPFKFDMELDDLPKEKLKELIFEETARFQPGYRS

[20] = target: Dual specificity mitogen-activated protein kinase kinase 4 (Homo sapiens) (UniProt P45985); test: Inhibition of mitogen-activated protein kinase kinase 4 at 100 nM; set-up: scale not given: the % may be the effect or the level left
Chain of Dual specificity mitogen-activated protein kinase kinase 4 (Homo sapiens) (P45985 whole entry): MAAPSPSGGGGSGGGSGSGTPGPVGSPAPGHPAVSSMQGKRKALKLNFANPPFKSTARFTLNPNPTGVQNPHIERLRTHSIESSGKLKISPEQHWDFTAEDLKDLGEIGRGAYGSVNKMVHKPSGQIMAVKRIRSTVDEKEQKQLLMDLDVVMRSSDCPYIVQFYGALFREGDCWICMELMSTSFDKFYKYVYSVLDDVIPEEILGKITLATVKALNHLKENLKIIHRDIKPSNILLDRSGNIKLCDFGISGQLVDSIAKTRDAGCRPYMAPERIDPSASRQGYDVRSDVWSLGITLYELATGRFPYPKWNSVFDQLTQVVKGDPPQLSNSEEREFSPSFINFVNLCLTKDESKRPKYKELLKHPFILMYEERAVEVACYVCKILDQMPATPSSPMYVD
Outline: (§2)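 Panel of 39 kinases, each tested at 100 and 500 nM inhibitor. […] Activity is expressed as % of control and is the mean of duplicate assays.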

[21] = target: Dual specificity mitogen-activated protein kinase kinase 4 (Homo sapiens) (UniProt P45985); test: Inhibition of mitogen-activated protein kinase kinase 4 at 500 nM; set-up: scale not given: the % may be the effect or the level left; outline: as §2
[22] = target: Dual specificity mitogen-activated protein kinase kinase 6 (Homo sapiens) (UniProt P52564); test: Inhibition of mitogen-activated protein kinase kinase 6 at 500 nM; set-up: scale not given: the % may be the effect or the level left; outline: as §2
[23] = target: Mitogen-activated protein kinase 14 (Homo sapiens, UniProt Q16539); test: Inhibition of Mitogen-activated protein kinase p38 alpha
[24] = target: RAF proto-oncogene serine/threonine-protein kinase (Homo sapiens) (UniProt P04049); test: Inhibition of RAF proto-oncogene serine/threonine-protein kinase at 100 nM; set-up: scale not given: the % may be the effect or the level left; outline: as §2
Chain of RAF proto-oncogene serine/threonine-protein kinase (Homo sapiens) (P04049 whole entry): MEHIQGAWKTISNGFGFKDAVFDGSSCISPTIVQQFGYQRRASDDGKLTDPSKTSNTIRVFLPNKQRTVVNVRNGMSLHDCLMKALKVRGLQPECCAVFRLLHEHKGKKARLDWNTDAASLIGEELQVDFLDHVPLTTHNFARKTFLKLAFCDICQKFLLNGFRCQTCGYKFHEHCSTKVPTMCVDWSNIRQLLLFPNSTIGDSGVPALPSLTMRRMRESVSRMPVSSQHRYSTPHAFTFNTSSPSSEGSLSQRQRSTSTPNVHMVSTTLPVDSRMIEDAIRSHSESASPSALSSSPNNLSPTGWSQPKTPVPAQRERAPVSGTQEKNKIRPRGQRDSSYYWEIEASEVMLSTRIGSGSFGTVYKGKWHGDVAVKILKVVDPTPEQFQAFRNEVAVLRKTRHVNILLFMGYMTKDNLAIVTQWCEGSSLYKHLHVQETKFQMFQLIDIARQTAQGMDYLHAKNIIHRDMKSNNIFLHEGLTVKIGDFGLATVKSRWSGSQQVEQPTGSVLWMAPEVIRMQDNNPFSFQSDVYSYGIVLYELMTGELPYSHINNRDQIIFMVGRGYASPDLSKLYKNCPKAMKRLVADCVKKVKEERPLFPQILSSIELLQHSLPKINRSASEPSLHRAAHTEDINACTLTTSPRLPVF

[25] = target: RAF proto-oncogene serine/threonine-protein kinase (Homo sapiens) (UniProt P04049); test: Inhibition of RAF proto-oncogene serine/threonine-protein kinase at 500 nM; set-up: scale not given: the % may be the effect or the level left; outline: as §2
[26] = target: Serine/threonine-protein kinase N2 (Homo sapiens) (UniProt Q16513); test: Inhibition of PRK2 at 100 nM; set-up: scale not given: the % may be the effect or the level left; outline: as §1
Chain of Serine/threonine-protein kinase N2 (Homo sapiens) (Q16513 whole entry, looked up): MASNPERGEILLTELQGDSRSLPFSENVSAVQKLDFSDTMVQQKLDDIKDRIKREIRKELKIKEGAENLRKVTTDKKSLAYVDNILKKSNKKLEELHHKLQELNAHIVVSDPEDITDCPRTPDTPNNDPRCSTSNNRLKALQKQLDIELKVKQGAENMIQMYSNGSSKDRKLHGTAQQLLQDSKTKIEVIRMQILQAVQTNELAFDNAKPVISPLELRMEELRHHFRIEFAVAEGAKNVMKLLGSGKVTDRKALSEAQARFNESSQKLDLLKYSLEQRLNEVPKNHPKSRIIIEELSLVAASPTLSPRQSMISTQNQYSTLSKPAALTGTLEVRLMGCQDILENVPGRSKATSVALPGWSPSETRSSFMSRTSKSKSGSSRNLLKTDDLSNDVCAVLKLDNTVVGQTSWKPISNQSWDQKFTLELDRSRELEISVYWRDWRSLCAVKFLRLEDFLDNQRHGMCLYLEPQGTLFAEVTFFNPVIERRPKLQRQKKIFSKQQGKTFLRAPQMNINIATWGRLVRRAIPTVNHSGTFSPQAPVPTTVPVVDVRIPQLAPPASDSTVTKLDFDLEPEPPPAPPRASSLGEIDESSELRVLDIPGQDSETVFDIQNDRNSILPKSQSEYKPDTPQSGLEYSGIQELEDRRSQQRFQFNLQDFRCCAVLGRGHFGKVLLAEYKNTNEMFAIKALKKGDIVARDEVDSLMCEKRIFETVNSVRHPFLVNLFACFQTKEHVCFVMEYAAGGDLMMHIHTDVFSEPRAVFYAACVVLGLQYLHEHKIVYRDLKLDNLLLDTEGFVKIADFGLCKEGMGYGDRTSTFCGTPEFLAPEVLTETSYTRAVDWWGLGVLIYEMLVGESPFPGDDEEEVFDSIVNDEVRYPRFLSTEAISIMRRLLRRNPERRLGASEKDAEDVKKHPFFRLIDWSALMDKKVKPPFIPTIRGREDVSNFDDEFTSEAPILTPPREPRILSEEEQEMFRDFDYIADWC

[27] = target: Serine/threonine-protein kinase N2 (Homo sapiens) (UniProt Q16513); test: Inhibition of PRK2 at 500 nM; set-up: scale not given: the % may be the effect or the level left; outline: as §1
[28] = target: Protein kinase C gamma type (Homo sapiens) (UniProt P05129); test: Inhibition of Protein kinase C gamma at 100 nM; set-up: scale not given: the % may be the effect or the level left; outline: as §1
[29] = target: Protein kinase C alpha type (Homo sapiens) (UniProt P17252); test: Inhibition of Protein kinase C alpha at 100 nM; set-up: scale not given: the % may be the effect or the level left; outline: as §1
[30] = target: Protein kinase C beta type (Homo sapiens) (UniProt P05771); test: Inhibition of Protein kinase C beta 2 at 100 nM; set-up: scale not given: the % may be the effect or the level left; outline: as §1
Chain of Protein kinase C beta type (Homo sapiens) (P05771 2-671 limits assumed): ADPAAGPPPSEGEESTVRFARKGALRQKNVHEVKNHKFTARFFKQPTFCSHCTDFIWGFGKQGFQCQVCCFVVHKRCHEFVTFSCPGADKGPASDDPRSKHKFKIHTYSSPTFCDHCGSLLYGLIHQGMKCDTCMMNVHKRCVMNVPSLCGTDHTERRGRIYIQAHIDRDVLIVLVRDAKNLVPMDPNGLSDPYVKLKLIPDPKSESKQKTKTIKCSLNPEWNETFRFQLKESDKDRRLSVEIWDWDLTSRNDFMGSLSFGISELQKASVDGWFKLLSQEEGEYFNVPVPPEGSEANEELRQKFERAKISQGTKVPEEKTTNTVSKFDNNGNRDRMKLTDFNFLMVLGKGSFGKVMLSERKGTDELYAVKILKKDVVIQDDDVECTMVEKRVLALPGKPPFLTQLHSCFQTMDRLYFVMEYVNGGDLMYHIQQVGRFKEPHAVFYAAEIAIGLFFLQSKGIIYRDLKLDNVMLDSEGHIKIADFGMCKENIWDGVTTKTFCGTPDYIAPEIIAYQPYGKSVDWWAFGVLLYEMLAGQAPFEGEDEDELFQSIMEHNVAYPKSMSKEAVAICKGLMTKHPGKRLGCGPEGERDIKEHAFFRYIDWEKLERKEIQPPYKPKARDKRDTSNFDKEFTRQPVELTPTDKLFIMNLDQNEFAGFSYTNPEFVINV

[31] = target: Protein kinase C beta type (Homo sapiens) (UniProt P05771); test: Inhibition of Protein kinase C beta 2 at 500 nM; set-up: scale not given: the % may be the effect or the level left; outline: as §1
[32] = target: Rho-associated protein kinase 2 (Homo sapiens) (UniProt O75116); test: Inhibition of Protein kinase ROCK2 at 100 nM; set-up: scale not given: the % may be the effect or the level left; outline: as §2
[33] = target: Rho-associated protein kinase 2 (Homo sapiens) (UniProt O75116); test: Inhibition of Protein kinase ROCK2 at 500 nM; set-up: scale not given: the % may be the effect or the level left; outline: as §2
[34] = target: Serine/threonine-protein kinase Chk1 (Homo sapiens) (UniProt O14757); test: Inhibition of Serine/threonine-protein kinase Chk1 at 100 nM; set-up: scale not given: the % may be the effect or the level left; outline: as §2
[35] = target: Serine/threonine-protein kinase Chk2 (Homo sapiens) (UniProt O96017); test: Inhibition of Serine/threonine-protein kinase Chk2 at 100 nM; set-up: scale not given: the % may be the effect or the level left; outline: as §2
Chain of Serine/threonine-protein kinase Chk2 (Homo sapiens) (O96017 whole entry): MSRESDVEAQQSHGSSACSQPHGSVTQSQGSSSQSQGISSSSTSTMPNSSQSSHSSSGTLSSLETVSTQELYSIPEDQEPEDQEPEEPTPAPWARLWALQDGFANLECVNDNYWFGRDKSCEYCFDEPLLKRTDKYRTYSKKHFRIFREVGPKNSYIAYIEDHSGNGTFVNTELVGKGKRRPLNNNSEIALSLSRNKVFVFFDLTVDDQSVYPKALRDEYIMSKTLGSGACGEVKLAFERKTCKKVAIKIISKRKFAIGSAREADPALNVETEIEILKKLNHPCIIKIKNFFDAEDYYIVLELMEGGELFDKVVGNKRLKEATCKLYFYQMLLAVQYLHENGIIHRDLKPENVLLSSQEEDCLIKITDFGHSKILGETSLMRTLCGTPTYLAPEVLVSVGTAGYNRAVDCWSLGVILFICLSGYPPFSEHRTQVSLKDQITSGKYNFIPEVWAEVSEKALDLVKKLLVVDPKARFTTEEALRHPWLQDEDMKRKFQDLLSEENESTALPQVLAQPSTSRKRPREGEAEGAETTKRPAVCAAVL

[36] = target: Serine/threonine-protein kinase Chk2 (Homo sapiens) (UniProt O96017); test: Inhibition of Serine/threonine-protein kinase Chk2 at 500 nM; set-up: scale not given: the % may be the effect or the level left; outline: as §2
[37] = target: Ribosomal protein S6 kinase (P70S6K) (Homo sapiens) (UniProt Q9UBS0+P23443); test: Inhibition of Ribosomal protein S6 kinase (p70S6K) at 500 nM; format: protein-complex assay; set-up: scale not given: the % may be the effect or the level left; outline: as §2
[38] = target: Serine/threonine-protein kinase Sgk1 (Homo sapiens) (UniProt O00141); test: Inhibition of Serum/glucocorticoid regulated kinase at 100 nM; set-up: scale not given: the % may be the effect or the level left; outline: as §2
Chain of Serine/threonine-protein kinase Sgk1 (Homo sapiens) (O00141 whole entry): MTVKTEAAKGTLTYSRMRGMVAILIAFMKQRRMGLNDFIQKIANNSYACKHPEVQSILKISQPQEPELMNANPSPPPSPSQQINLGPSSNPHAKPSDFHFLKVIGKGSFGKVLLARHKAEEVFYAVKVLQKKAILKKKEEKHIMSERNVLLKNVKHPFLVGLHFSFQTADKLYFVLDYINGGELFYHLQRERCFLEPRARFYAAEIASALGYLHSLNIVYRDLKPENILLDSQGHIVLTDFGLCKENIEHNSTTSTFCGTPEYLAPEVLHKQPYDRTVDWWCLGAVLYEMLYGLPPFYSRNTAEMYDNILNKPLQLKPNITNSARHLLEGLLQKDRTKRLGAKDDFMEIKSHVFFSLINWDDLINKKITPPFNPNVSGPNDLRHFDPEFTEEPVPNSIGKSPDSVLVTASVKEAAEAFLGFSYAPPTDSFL

[39] = target: Serine/threonine-protein kinase Sgk1 (Homo sapiens) (UniProt O00141); test: Inhibition of Serum/glucocorticoid regulated kinase at 500 nM; set-up: scale not given: the % may be the effect or the level left; outline: as §2
[40] = target: Tyrosine-protein kinase CSK (Homo sapiens) (UniProt P41240); test: Inhibition of Tyrosine-protein kinase CSK at 500 nM; set-up: scale not given: the % may be the effect or the level left; outline: as §2
[41] = target: Tyrosine-protein kinase SYK (Homo sapiens) (UniProt P43405); test: Inhibition of Syk protein tyrosine kinase at 100 nM; set-up: scale not given: the % may be the effect or the level left; outline: as §2
[42] = target: Mitogen-activated protein kinase 10 (Homo sapiens) (UniProt P53779); test: Inhibition of c-Jun N-terminal kinase 3 at 100 nM; set-up: scale not given: the % may be the effect or the level left; outline: as §2
[43] = target: Mitogen-activated protein kinase 8 (Homo sapiens) (UniProt P45983); test: Inhibition of c-Jun N-terminal kinase 1-alpha 1 at 500 nM; set-up: scale not given: the % may be the effect or the level left; outline: as §2
[44] = target: Tyrosine-protein kinase ZAP-70 (Homo sapiens) (UniProt P43403); test: Inhibition of Zeta-chain (TCR) associated protein kinase 70 kDa (ZAP70) at 500 nM; set-up: scale not given: the % may be the effect or the level left; outline: as §2
[45] = target: Tyrosine-protein kinase Lck (Homo sapiens) (UniProt P06239); test: Inhibition of p56 Lck tyrosine kinase at 500 nM; set-up: scale not given: the % may be the effect or the level left; outline: as §2
[46] = Percent control against SKG at compound concentration of 500 nM; outline: as §2

solubility at 168 h [1]: 8900 µg/mL (≈ 18 mM)
Control [2]: 98%
Control [3]: 74%
Control [4]: 14%
Control [5]: 98%
Control [6]: 99%
Control [7]: 94%
Control [8]: 62%
Control [9]: 83%
Control [10]: 42%
pIC50 [11]: 5.99
Control [12]: 74%
pIC50 [13]: < 4.70
inhibition [14]: 83%
pIC50 [15]: 5.00
Control [16]: 86%
Control [17]: 70%
Control [18]: 87%
Control [19]: 103%
Control [20]: 91%
Control [21]: 84%
Control [22]: 98%
pIC50 [23]: 4.69
Control [24]: 112%
Control [25]: 107%
Control [26]: 97%
Control [27]: 88%
Control [28]: 105%
Control [29]: 100%
Control [30]: 96%
Control [31]: 59%
Control [32]: 90%
Control [33]: 62%
Control [34]: 86%
Control [35]: 84%
Control [36]: 53%
Control [37]: 85%
Control [38]: 94%
Control [39]: 84%
Control [40]: 116%
Control [41]: 94%
Control [42]: 105%
Control [43]: 88%
Control [44]: 107%
Control [45]: 60%
Control [46]: 84%
Structure (SMILES): Cn1ccc2ccc3c4[nH]c5c(CCCN[C@H]6CC[C@H](O)CC6)cccc5c4c4c(c3c21)C(=O)NC4=O
